{"data": "Assay results from different studies", "note": "Compare with care: the assays were run in different laboratories."}
{"SMILES": "CC(C)C[C@@H]1NC(=O)[C@H](CCC(=O)O)NC(=O)[C@H]2CCCN2C(=O)[C@@H](N)CSSC[C@@H](C(=O)O)NC(=O)[C@H]2CCCN2C(=O)[C@@H](Cc2ccccc2)NC(=O)[C@H](CC(C)C)NC(=O)[C@H]([C@@H](C)O)NC(=O)[C@H](C(C)C)NC1=O", "system": "aqueous buffer", "setting": "18 h, pH 7.4", "measurement": "thermodynamic solubility", "value": "679 µM"}
{"SMILES": "CN(C)CCOc1ccc(C=Nc2ccccc2N=Cc2ccc(OCCN(C)C)cc2O)c(O)c1.[Ga+3]", "system": "water", "measurement": "solubility", "value": "> 50000 µg/mL"}
{"SMILES": "CC1(CC(F)(F)F)NC(=O)N(c2ccc(F)c(C(F)(F)F)c2)C1=O (centres unmarked)", "assay": "nephelometry", "system": "aqueous buffer", "measurement": "kinetic solubility", "value": "≤ 50 µg/mL"}
{"SMILES": "CC(C)C[C@H]1C(=O)N[C@H]([C@H](C)O)C(=O)N[C@@H](C)C(=O)N[C@@H](Cc2ccccc2)C(=O)N[C@H](C(=O)O)CSSC[C@H](N)C(=O)N2CCC[C@@H]2C(=O)N[C@@H](CCC(=O)O)C(=O)N[C@@H](C(C)C)C(=O)N2CCC[C@H]2C(=O)N1C", "system": "aqueous buffer", "setting": "18 h, pH 7.4", "measurement": "solubility", "value": "692 µM"}
{"SMILES": "Oc1ccccc1C=Nc1ccccc1N=Cc1ccccc1O.[Ga+3]", "system": "water", "measurement": "solubility", "value": "< 100 µg/mL"}
{"SMILES": "CCCSc1ccc2nc(NC(=O)OC)[nH]c2c1", "system": "simulated gastric fluid", "setting": "24 h, pH 1.2, 37 °C, acidic", "measurement": "thermodynamic solubility", "value": "~300 µg/mL"}
{"SMILES": "O=C1NC2(CCC2)C(=O)N1c1ccc(F)c(C(F)(F)F)c1", "assay": "nephelometry", "system": "aqueous buffer", "measurement": "kinetic solubility", "value": "≤ 50 µg/mL"}
{"SMILES": "CC[C@H](C)[C@@H]1NC(=O)CNC(=O)[C@@H](CC(C)C)NC(=O)[C@@H](C(C)C)NC(=O)[C@H]2CCCN2C(=O)[C@@H](CC(C)C)NC(=O)[C@H](Cc2ccccc2)NC(=O)[C@@H]2CCCN2C(=O)[C@H](CC(C)C)NC(=O)[C@H](CO)NC(=O)CNC(=O)[C@H]([C@@H](C)O)NC1=O", "system": "aqueous buffer", "setting": "18 h, pH 7.4", "measurement": "solubility", "value": "692 µM"}
{"SMILES": "CCC(CNc1nc(-c2cn3ccnc3cc2C)nc2ccccc12)c1ccccc1 (centres unmarked)", "system": "water", "measurement": "solubility", "value": "1.3 µM"}
{"SMILES": "Cc1ccc2c(c1)C(=O)C1(O)CCN(c3ccccc3)C1=N2 (centres unmarked)", "system": "PBS", "setting": "pH 7.4", "measurement": "solubility", "value": "21 µM"}
{"SMILES": "COc1cc(C(=O)c2nc(-c3cccc4[nH]ccc34)c[nH]2)cc(OC)c1OC", "system": "PBS", "setting": "pH 7.4", "measurement": "thermodynamic solubility", "value": "5.25 µM"}
{"SMILES": "c1cc(-c2ccc3ncnc(Nc4ncco4)c3c2)cc(N2C[C@H]3C[C@@H]2CO3)c1", "system": "aqueous buffer", "setting": "pH 7.4, 25 °C", "measurement": "solubility", "value": "6 µM"}
{"SMILES": "CC(C)C[C@H]1C(=O)N2CCC[C@H]2C(=O)N[C@@H](CC(N)=O)C(=O)N[C@H](Cc2ccc(O)cc2)C(=O)N[C@H]([C@H](C)O)C(=O)N[C@@H](Cc2ccc(O)cc2)C(=O)N[C@H](C(=O)O)CSSC[C@H](N)C(=O)N[C@@H](Cc2ccccc2)C(=O)N[C@@H](C(C)C)C(=O)N1C", "system": "aqueous buffer", "setting": "18 h, pH 7.4", "measurement": "thermodynamic solubility", "value": "760 µM"}
{"SMILES": "COc1cc(N2CC[C@@]3(O)C(=O)c4cc(C)c(C)cc4N=C23)ccn1", "system": "PBS", "setting": "pH 7.4", "measurement": "solubility", "value": "42 µM"}
